Laboratory results from ChEMBL document CHEMBL1123298, “Novel 1,3-bis(aryloxy)propanes as leukotriene D4 antagonists” (1986).

Tested on: Cavia porcellus
Experiment: In vivo antagonistic activity against leukotriene D4 (LTD4) in guinea pig lung
Format: functional
Details: read-out: ID50 (the source's name)
Procedure, shortened: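 Drug in propylene glycol given iv 10 min before LTD4 400 ng/kg iv; controls received solvent. Lung overflow volume read at 5 min; ID50 by inverse prediction, common-slope parallel line assay, 3-fold doses, 2–6 animals/dose.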

## CCCc1c(NC(=O)C(=O)OCC)cccc1OCC(O)COc1ccc(C(C)=O)c(O)c1CCC (stereo not given)
  ED50: 2.6 mg/kg

## CCCc1c(OCC(O)COc2cccc(NC(=O)C(=O)OCC(C)(C)C)c2C#N)ccc(C(C)=O)c1O (stereo not given)
  ED50: 0.461 mg/kg

## CCCc1c(OCCCOc2cccc(NC(=O)C(=O)OCC)c2)ccc(C(C)=O)c1O
  ED50: 1.09 mg/kg

## CCCc1c(OCC(O)COc2cccc(NC(=O)CC(=O)OCC)c2C#N)ccc(C(C)=O)c1O (stereo not given)
  ED50: 0.64 mg/kg

## CCCc1c(OCCCOc2cccc(NC(=O)C(=O)OCC)c2C#N)ccc(C(C)=O)c1O
  ED50: 0.342 mg/kg

## CCCc1c(OCCCOc2cccc(NC(=O)CCC(=O)OCC)c2C#N)ccc(C(C)=O)c1O
  ED50: 1.77 mg/kg

## CCCc1c(OCC(O)COc2cccc(NC(=O)C(=O)OCC)c2C#N)ccc(C(C)=O)c1O (stereo not given)
  ED50: 0.113 mg/kg

## CCCc1c(OCC(O)COc2cccc(NC(=O)C(=O)O)c2C#N)ccc(C(C)=O)c1O (stereo not given)
  ED50: 1.8 mg/kg

## CCCc1c(OCCCOc2cccc(NC(=O)CCC(=O)OCC)c2)ccc(C(C)=O)c1O
  ED50: 1.28 mg/kg

## CCCc1c(OCC(O)COc2ccc3c(=O)cc(C(=O)[O-])oc3c2CCC)ccc(C(C)=O)c1O.[Na+] (stereo not given) [FPL-55712 SODIUM SALT]
  ED50: 0.153 mg/kg
